Assay results published in ChEMBL document CHEMBL5346889, “Discovery of 4-oxo-N-phenyl-1,4-dihydroquinoline-3-carboxamide derivatives as novel anti-inflammatory agents for the treatment of acute lung injury and sepsis” (Eur J Med Chem, 2023).
The source made the active and inactive calls. The calls are words filed in the database; no cut-off is given here.

What was measured:
J774.A1 [1] = test: Antiinflammatory activity in LPS-induced mouse J774.A1 cells assessed as inhibition of LPS-induced TNF-alpha release at 10 uM preincubated for 30 mins followed by LPS stimulation for 24 hrs by ELISA method; format: functional; settings: time 24.5 hrs
In short: (§1)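 J774A.1 macrophages pretreated 30 min at 10 μM, then challenged with LPS 0.5 μg/mL for 24 h at 37 °C, 5% CO2. Medium IL-6 and TNF-α measured by ELISA, normalized to total lysate protein.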

J774.A1 [2] = test: Antiinflammatory activity in LPS-induced mouse J774.A1 cells assessed as inhibition of LPS-induced IL-6 release at 10 uM preincubated for 30 mins followed by LPS stimulation for 24 hrs by ELISA method; format: functional; settings: time 24.5 hrs; in short: as §1
J774.A1 [3] = test: Antiinflammatory activity in LPS-induced mouse J774.A1 cells assessed as inhibition of LPS-induced IL-6 release preincubated for 30 mins followed by LPS stimulation for 24 hrs by ELISA method; format: functional, cell-based
In short: (§2)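 Dose-response in J774A.1 cells: 30 min pretreatment at 10, 5, 2.5 or 1.25 μM, then LPS 0.5 μg/mL for 24 h. IL-6 and TNF-α by ELISA, normalized to lysate protein; IC50 from the dose-response; 3 independent experiments, mean ± SEM.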

J774.A1 [4] = test: Cytotoxicity against mouse J774.A1 cells assessed as reduction in cell viability at 10 uM incubated for 24 hrs by MTT assay; format: functional, cell-based
In short: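 J774A.1 macrophages exposed to 10 μM for 24 h; MTT at 5 mg/mL added for 4 h; absorbance read at 490 nm; viability expressed as percent of DMSO control.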

J774.A1 [5] = test: Antiinflammatory activity in LPS-induced mouse J774.A1 cells assessed as inhibition of LPS-induced TNF-alpha release preincubated for 30 mins followed by LPS stimulation for 24 hrs by ELISA method; format: functional, cell-based; in short: as §2
Mus musculus [6] = test: Antiinflammatory activity in LPS-induced C57/BL6 mouse acute lung injury model assessed as decrease in IL-6 level in BALF at 20 mg/kg via oral gavage preincubated for 30 mins followed by LPS stimulation for 6 hrs by ELISA; settings: time 6.5 hrs
Mus musculus [7] = test: Antiinflammatory activity in LPS-induced C57/BL6 mouse acute lung injury model assessed as decrease in IL-6 level in serum at 20 mg/kg via oral gavage preincubated for 30 mins followed by LPS stimulation for 6 hrs by ELISA; settings: time 6.5 hrs
Mus musculus [8] = test: Protection against LPS-induced C57/BL6 mouse acute lung injury model assessed as improvement in structural distruption of lung tissue at 20 mg/kg via oral gavage preincubated for 30 mins followed by LPS stimulation for 6 hrs; format: functional, organism-based; settings: time 6.5 hrs
In short: (§3)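 Mice dosed 20 mg/kg by gavage (dexamethasone 20 mg/kg comparator), intratracheal LPS 5 mg/kg 30 min later, killed at 6 h. Right upper lobe fixed in paraformaldehyde, H&E; lung wet/dry ratio; BALF protein, total cells and neutrophils counted; n = 5 mice per group, mean ± SEM.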

Mus musculus [9] = test: Protection against LPS-induced C57/BL6 mouse acute lung injury model assessed as improvement in alveolar wall thickening at 20 mg/kg via oral gavage preincubated for 30 mins followed by LPS stimulation for 6 hrs; format: functional, organism-based; settings: time 6.5 hrs; in short: as §3
Mus musculus [10] = test: Antiinflammatory activity in LPS-induced C57/BL6 mouse acute lung injury model assessed as decrease in TNF-alpha level in BALF at 20 mg/kg via oral gavage preincubated for 30 mins followed by LPS stimulation for 6 hrs by ELISA; settings: time 6.5 hrs
Mus musculus [11] = test: Antiinflammatory activity in LPS-induced C57/BL6 mouse acute lung injury model assessed as decrease in IL-6 expression level at 20 mg/kg via oral gavage preincubated for 30 mins followed by LPS stimulation for 6 hrs by RT-qPCR method; format: functional, organism-based; settings: time 6.5 hrs
In short: (§4)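 Male C57BL/6 mice, six weeks old, n = 8 per group. Dosed 20 mg/kg orally 30 min before intratracheal LPS 5 mg/kg; dexamethasone 20 mg/kg as comparator. Lung tissue collected 6 h after LPS. RNA extracted with TRIzol; IL-6 and TNF-α transcripts by RT-qPCR, normalized to β-actin; n = 5 mice per group, mean ± SEM.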

Mus musculus [12] = test: Protection against LPS-induced C57/BL6 mouse acute lung injury model assessed as reduction in number of neutrophils in BALF at 20 mg/kg via oral gavage preincubated for 30 mins followed by LPS stimulation for 6 hrs; format: functional, organism-based; settings: time 6.5 hrs; in short: as §3
Mus musculus [13] = test: Antiinflammatory activity in LPS-induced C57/BL6 mouse acute lung injury model assessed as decrease in TNF-alpha level in serum at 20 mg/kg via oral gavage preincubated for 30 mins followed by LPS stimulation for 6 hrs by ELISA; settings: time 6.5 hrs
Mus musculus [14] = test: Antiinflammatory activity in LPS-induced C57/BL6 mouse acute lung injury model assessed as decrease in TNF-alpha expression level at 20 mg/kg via oral gavage preincubated for 30 mins followed by LPS stimulation for 6 hrs by RT-qPCR method; format: functional, organism-based; settings: time 6.5 hrs; in short: as §4
Mus musculus [15] = test: Protection against LPS-induced C57/BL6 mouse acute lung injury model assessed as reduction in number of total cells in BALF at 20 mg/kg via oral gavage preincubated for 30 mins followed by LPS stimulation for 6 hrs; format: functional, organism-based; settings: time 6.5 hrs; in short: as §3
Mus musculus [16] = test: Protection against LPS-induced C57/BL6 mouse acute lung injury model assessed as reduction in lung wet/dry ratio at 20 mg/kg via oral gavage preincubated for 30 mins followed by LPS stimulation for 6 hrs; format: functional, organism-based; settings: time 6.5 hrs; in short: as §3
Mus musculus [17] = test: Antiinflammatory activity in LPS-induced C57/BL6 mouse acute lung injury model assessed as reduction in macrophage infiltration at 20 mg/kg via oral gavage preincubated for 30 mins followed by LPS stimulation for 6 hrs by immunohistochemical staining based analysis; format: functional, organism-based; settings: time 6.5 hrs
In short: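 Same ALI model: 20 mg/kg oral, intratracheal LPS 5 mg/kg 30 min later, lungs at 6 h. Paraffin sections given citrate (pH 6.5) antigen retrieval, 3% H2O2 and 5% BSA block, anti-F4/80 12 h at 4 °C, HRP secondary, DAB and hematoxylin; F4/80 positivity quantified; n = 5 per group.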

Mus musculus [18] = test: Protection against LPS-induced C57/BL6 mouse acute lung injury model assessed as reduction in protein concentration in BALF at 20 mg/kg via oral gavage preincubated for 30 mins followed by LPS stimulation for 6 hrs; format: functional, organism-based; settings: time 6.5 hrs; in short: as §3

Structure (SMILES) | inhibition at 10 µM (J774.A1 [1]) | inhibition at 10 µM (J774.A1 [2]) | inhibition (J774.A1 [1]) | further results
COc1cc2nccc(Oc3ccc(NC(=O)c4cn(-c5ccc(F)c(Cl)c5)c5ccccc5c4=O)cc3)c2cc1OC | 67.7% | 62.2% |  | 
COc1cc2ncnc(Oc3ccc(NC(=O)c4cn(-c5ccccc5)c5ccccc5c4=O)cc3)c2cc1OC | 30.5% | 38.1% |  | 
COc1cc2ncnc(Oc3cccc(NC(=O)c4cn(-c5ccc(Br)cc5F)c5ccccc5c4=O)c3)c2cc1OC |  |  | inactive | inhibition (J774.A1 [2]): inactive
COc1cc2nccc(Oc3cccc(NC(=O)c4cn(-c5ccc(Br)cc5)c5ccccc5c4=O)c3)c2cc1OC |  | 37.1% | inactive | 
COc1cc2ncnc(Oc3cccc(NC(=O)c4cn(-c5ccc(F)cc5)c5ccccc5c4=O)c3)c2cc1OC |  | 45.4% | inactive | 
COc1cc2ncnc(Oc3cccc(NC(=O)c4cn(-c5ccc(Br)cc5)c5ccccc5c4=O)c3)c2cc1OC |  | 20.4% | inactive | 
COc1cc2ncnc(Oc3ccc(NC(=O)c4cn(-c5ccc(F)cc5)c5ccccc5c4=O)cc3)c2cc1OC | 48% | 57% |  | 
COc1cc2ncnc(Oc3ccc(NC(=O)c4cn(-c5ccc(Cl)cc5)c5ccccc5c4=O)cc3)c2cc1OC |  | 30.5% | inactive | 
COc1cc2nccc(Oc3ccc(NC(=O)c4cn(-c5ccc(Br)cc5)c5ccccc5c4=O)cc3)c2cc1OC | 71.7% | 41.7% |  | 
COc1cc2nccc(Oc3ccc(NC(=O)c4cn(-c5ccc(OC(F)(F)F)cc5)c5ccccc5c4=O)cc3)c2cc1OC | 67.6% | 50.5% |  | 
COc1cc2ncnc(Oc3cccc(NC(=O)c4cn(-c5ccc(Cl)cc5)c5ccccc5c4=O)c3)c2cc1OC |  | 32.3% | inactive | 
COc1cc2ncnc(Oc3ccc(NC(=O)c4cn(-c5ccc(Br)cc5)c5ccccc5c4=O)cc3)c2cc1OC | 22.4% |  |  | inhibition (J774.A1 [2]): inactive
COc1cc2nccc(Oc3cccc(NC(=O)c4cn(-c5ccc(F)c(Cl)c5)c5ccccc5c4=O)c3)c2cc1OC | 32.6% | 49.7% |  | 
COc1cc2nccc(Oc3cccc(NC(=O)c4cn(-c5ccc(F)cc5)c5ccccc5c4=O)c3)c2cc1OC |  | 51.3% | inactive | 
COc1cc2nccc(Oc3ccc(NC(=O)c4cn(-c5ccc(F)cc5)c5ccccc5c4=O)cc3)c2cc1OC | 83.1% | 77.4% |  | IC50 (J774.A1 [3]): 2.33 µM; inhibition (J774.A1 [3]; dose 1.25-10 µM, time 24.5 hrs): Dose-Dependent Effect; Activity (J774.A1 [4]): inactive; IC50 (J774.A1 [5]): 3.46 µM; inhibition (J774.A1 [5]; dose 1.25-10 µM, time 24.5 hrs): Dose-Dependent Effect
COc1cc2nccc(Oc3ccc(NC(=O)c4cn(-c5ccc(Br)cc5F)c5ccccc5c4=O)cc3)c2cc1OC |  | 26.7% | inactive | 
COc1cc2nccc(Oc3ccc(NC(=O)c4cn(-c5ccc(Cl)cc5)c5ccccc5c4=O)cc3)c2cc1OC | 63.5% | 32% |  | 
COc1cc2nccc(Oc3cccc(NC(=O)c4cn(-c5ccccc5)c5ccccc5c4=O)c3)c2cc1OC |  | 44.8% | inactive | 
COc1cc2nccc(Oc3cccc(NC(=O)c4cn(-c5ccc(Br)cc5F)c5ccccc5c4=O)c3)c2cc1OC |  | 52.9% | inactive | 
COc1cc2ncnc(Oc3cccc(NC(=O)c4cn(-c5ccccc5)c5ccccc5c4=O)c3)c2cc1OC |  | 42.4% | inactive | 
COc1cc2nccc(Oc3cccc(NC(=O)c4cn(-c5ccc(Cl)cc5)c5ccccc5c4=O)c3)c2cc1OC |  | 60.2% | inactive | 
COc1cc2ncnc(Oc3ccc(NC(=O)c4cn(-c5ccc(Br)cc5F)c5ccccc5c4=O)cc3)c2cc1OC |  | 13.3% | inactive | 
COc1cc2nccc(Oc3cccc(NC(=O)c4cn(-c5ccc(OC(F)(F)F)cc5)c5ccccc5c4=O)c3)c2cc1OC | 33.3% | 66.4% |  | 
COc1cc2ncnc(Oc3ccc(NC(=O)c4cn(-c5ccc(OC(F)(F)F)cc5)c5ccccc5c4=O)cc3)c2cc1OC | 54.9% | 35.9% |  | 
COc1cc2ncnc(Oc3cccc(NC(=O)c4cn(-c5ccc(OC(F)(F)F)cc5)c5ccccc5c4=O)c3)c2cc1OC | 7.66% | 10.4% |  | 
COc1cc2ncnc(Oc3cccc(NC(=O)c4cn(-c5ccc(F)c(Cl)c5)c5ccccc5c4=O)c3)c2cc1OC | 36% | 33.9% |  | 
COc1cc2ncnc(Oc3ccc(NC(=O)c4cn(-c5ccc(F)c(Cl)c5)c5ccccc5c4=O)cc3)c2cc1OC | 48% | 39.6% |  | 
C[C@@H]1C[C@H]2[C@@H]3CCC4=CC(=O)C=C[C@]4(C)[C@@]3(F)[C@@H](O)C[C@]2(C)[C@@]1(O)C(=O)CO |  |  |  | Activity (Mus musculus [6]): Active; Activity (Mus musculus [7]): Active; Activity (Mus musculus [8]): Active; Activity (Mus musculus [9]): Active; Activity (Mus musculus [10]): Active; Activity (Mus musculus [11]): Active; Activity (Mus musculus [12]): Active; Activity (Mus musculus [13]): Active; Activity (Mus musculus [14]): Active; Activity (Mus musculus [15]): Active; Activity (Mus musculus [16]): Active; Activity (Mus musculus [17]): Active; Activity (Mus musculus [18]): Active
